Experimental data: ChEMBL document CHEMBL4715736, “Identification of anticancer agents based on the thieno[2,3-b]pyridine and 1H-pyrazole molecular scaffolds” (2016)

Key:
Type in all cases: functional
SK-OV-3 = assay: Growth inhibition of human SK-OV-3 cells assessed as cell growth at 0.1 uM incubated for 48 hrs by sulforhodamine B assay relative to control; settings: read-out: Activity
Hs-578T [1] = assay: Growth inhibition of human Hs-578T cells assessed as cell growth at 1 uM incubated for 48 hrs by sulforhodamine B assay relative to control; settings: read-out: Activity
OVCAR-4 = assay: Growth inhibition of human OVCAR-4 cells assessed as cell growth at 0.1 uM incubated for 48 hrs by sulforhodamine B assay relative to control; settings: read-out: Activity
OVCAR-3 = assay: Growth inhibition of human OVCAR-3 cells assessed as cell growth at 0.1 uM incubated for 48 hrs by sulforhodamine B assay relative to control; settings: read-out: Activity
Hs-578T [2] = assay: Growth inhibition of human Hs-578T cells incubated for 48 hrs by sulforhodamine B assay
Outline: (§1)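 NCI60 panel at the NCI Developmental Therapeutics Program. Only compounds active in the 10 µM screen went to dose-response testing. GI50, the concentration giving 50% of maximal inhibition of proliferation, and TGI, the concentration giving total growth inhibition, were derived from the dose-response curves.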

SW-620 [3] = assay: Growth inhibition of human SW-620 cells assessed as cell growth at 100 uM incubated for 48 hrs by sulforhodamine B assay relative to control; settings: read-out: Activity
KM12 = assay: Growth inhibition of human KM12 cells incubated for 48 hrs by sulforhodamine B assay; outline: as §1
DU-145 [4] = assay: Growth inhibition of human DU-145 cells incubated for 48 hrs by sulforhodamine B assay
Outline: (§2)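 NCI Developmental Therapeutics Program NCI60 panel. Compounds that were active in the 10 µM one-dose screen went on to dose–response testing. Growth at each concentration is expressed relative to untreated control (100%). GI50 (concentration giving 50% of maximal inhibition of proliferation) and TGI (concentration giving total growth inhibition) were derived from the curves.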

T47D = assay: Growth inhibition of human T47D cells assessed as cell growth at 100 uM incubated for 48 hrs by sulforhodamine B assay relative to control; settings: read-out: Activity
NCI-H460 = assay: Growth inhibition of human NCI-H460 cells assessed as cell growth at 0.1 uM incubated for 48 hrs by sulforhodamine B assay relative to control; settings: read-out: Activity
MDA-MB-231 = assay: Growth inhibition of human MDA-MB-231 cells assessed as cell growth at 100 uM incubated for 48 hrs by sulforhodamine B assay relative to control; settings: read-out: Activity
HOP-62 [5] = assay: Growth inhibition of human HOP-62 cells assessed as cell growth at 100 uM incubated for 48 hrs by sulforhodamine B assay relative to control; settings: read-out: Activity
IGROV-1 = assay: Growth inhibition of human IGROV-1 cells incubated for 48 hrs by sulforhodamine B assay; outline: as §1
A549 [6] = assay: Growth inhibition of human A549/ATCC cells assessed as cell growth at 100 uM incubated for 48 hrs by sulforhodamine B assay relative to control; settings: read-out: Activity; outline: as §2
MDA-MB-435 = assay: Growth inhibition of human MDA-MB-435 cells assessed as cell growth at 0.1 uM incubated for 48 hrs by sulforhodamine B assay relative to control; settings: read-out: Activity
SNB-19 = assay: Growth inhibition of human SNB-19 cells assessed as cell growth at 1 uM incubated for 48 hrs by sulforhodamine B assay relative to control; settings: read-out: Activity
SW-620 [7] = assay: Growth inhibition of human SW-620 cells assessed as cell growth at 1 uM incubated for 48 hrs by sulforhodamine B assay relative to control; settings: read-out: Activity
SK-MEL-5 = assay: Growth inhibition of human SK-MEL-5 cells incubated for 48 hrs by sulforhodamine B assay
Outline: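 NCI DTP 60-line human tumour panel. Dose-response curves were run only for ligands active in the initial 10 µM screen. GI50 (concentration giving 50% of maximal inhibition of proliferation) and TGI (concentration giving total growth inhibition) were derived from these curves.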

CAKI-1 = assay: Growth inhibition of human CAKI-1 cells assessed as cell growth at 100 uM incubated for 48 hrs by sulforhodamine B assay relative to control; settings: read-out: Activity; outline: as §2
MOLT-4 = assay: Growth inhibition of human MOLT-4 cells assessed as cell growth at 0.1 uM incubated for 48 hrs by sulforhodamine B assay relative to control; settings: read-out: Activity
Malme-3M [8] = assay: Growth inhibition of human Malme-3M cells assessed as cell growth at 100 uM incubated for 48 hrs by sulforhodamine B assay relative to control; settings: read-out: Activity
TK-10 [9] = assay: Growth inhibition of human TK-10 cells assessed as cell growth at 0.01 uM incubated for 48 hrs by sulforhodamine B assay relative to control; settings: read-out: Activity
NCI-H226 = assay: Growth inhibition of human NCI-H226 cells incubated for 48 hrs by sulforhodamine B assay; outline: as §1
A549 [10] = assay: Growth inhibition of human A549/ATCC cells assessed as cell growth at 0.01 uM incubated for 48 hrs by sulforhodamine B assay relative to control; settings: read-out: Activity; outline: as §2
HOP-62 [11] = assay: Growth inhibition of human HOP-62 cells assessed as cell growth at 0.1 uM incubated for 48 hrs by sulforhodamine B assay relative to control; settings: read-out: Activity
BT-549 = assay: Growth inhibition of human BT-549 cells assessed as cell growth at 100 uM incubated for 48 hrs by sulforhodamine B assay relative to control; settings: read-out: Activity
HOP-92 [12] = assay: Growth inhibition of human HOP-92 cells assessed as cell growth at 0.1 uM incubated for 48 hrs by sulforhodamine B assay relative to control; settings: read-out: Activity
DU-145 [13] = assay: Growth inhibition of human DU-145 cells assessed as cell growth at 1 uM incubated for 48 hrs by sulforhodamine B assay relative to control; settings: read-out: Activity; outline: as §2
HOP-92 [14] = assay: Growth inhibition of human HOP-92 cells assessed as cell growth at 100 uM incubated for 48 hrs by sulforhodamine B assay relative to control; settings: read-out: Activity
Malme-3M [15] = assay: Growth inhibition of human Malme-3M cells assessed as cell growth at 1 uM incubated for 48 hrs by sulforhodamine B assay relative to control; settings: read-out: Activity
TK-10 [16] = assay: Growth inhibition of human TK-10 cells assessed as cell growth at 1 uM incubated for 48 hrs by sulforhodamine B assay relative to control; settings: read-out: Activity
M14 = assay: Growth inhibition of human M14 cells assessed as cell growth at 1 uM incubated for 48 hrs by sulforhodamine B assay relative to control; settings: read-out: Activity
[17] = read-out: LC50 (the source's name)

CN1CCc2nc3sc(C(N)=O)c(N)c3c(-c3cccs3)c2C1 showed a growth at 0.1 µM (SK-OV-3) of 92%, a growth at 1 µM (Hs-578T [1]) of 91% and a growth at 0.1 µM (OVCAR-4) of 107%. For the same compound, the growth at 0.1 µM (OVCAR-3) was 99%, the GI50 (Hs-578T [2]) was 3.07 µM and the TGI (Hs-578T [2]) was 21.7 µM. It also gave a CC50 (Hs-578T [2]; [17]) greater than 100 µM, a growth at 100 µM (SW-620 [3]) of 3% and a GI50 (KM12) of 2.7 µM. The LC50 (KM12) was greater than 100 µM, the TGI (KM12) was greater than 100 µM and the GI50 (DU-145 [4]) was 3.91 µM. It also gave a TGI (DU-145 [4]) of 86.9 µM, a CC50 (DU-145 [4]; [17]) greater than 100 µM and a growth at 100 µM (T47D) of 2%. For the same compound, the growth at 0.1 µM (NCI-H460) was 114%, the growth at 100 µM (MDA-MB-231) was 26% and the growth at 100 µM (HOP-62 [5]) was 2%. For the same compound, the GI50 (IGROV-1) was 5.16 µM, the LC50 (IGROV-1) was greater than 100 µM and the TGI (IGROV-1) was greater than 100 µM. It also gave a growth at 100 µM (A549 [6]) of 9%, a growth at 0.1 µM (MDA-MB-435) of 95% and a growth at 1 µM (SNB-19) of 104%. The growth at 1 µM (SW-620 [7]) was 116%, the GI50 (SK-MEL-5) was 1.43 µM and the LC50 (SK-MEL-5) was greater than 100 µM. For the same compound, the TGI (SK-MEL-5) was 5.24 µM, the growth at 100 µM (CAKI-1) was 7% and the growth at 0.1 µM (MOLT-4) was 91%. It also gave a growth at 100 µM (Malme-3M [8]) of -11%, a growth at 0.01 µM (TK-10 [9]) of 101% and a GI50 (NCI-H226) of 3.16 µM. It also gave a TGI (NCI-H226) greater than 100 µM, a CC50 (NCI-H226; [17]) greater than 100 µM and a growth at 0.01 µM (A549 [10]) of 99%. It also gave a growth at 0.1 µM (HOP-62 [11]) of 104%, a growth at 100 µM (BT-549) of -8% and a growth at 0.1 µM (HOP-92 [12]) of 116%. For the same compound, the growth at 1 µM (DU-145 [13]) was 108%, the growth at 100 µM (HOP-92 [14]) was -1% and the growth at 1 µM (Malme-3M [15]) was 131%. The growth at 1 µM (TK-10 [16]) was 103% and the growth at 1 µM (M14) was 115%.
